Data on 20 molecules can be found in ChEMBL document CHEMBL4613283, “Synthesis, Antiproliferative Effect, and Topoisomerase II Inhibitory Activity of 3-Methyl-2-phenyl-1H-indoles” (2020).

The subject of assay [1] is MSTO-211H. As to the kind of experiment: Growth inhibition of human MSTO-211H cells incubated for 72 hrs by trypan blue assay. Format: functional. A digest of the protocol:
(§1)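 HeLa, A2780 and MSTO-211H human tumor cells; GI50 taken as the concentration (μM) inhibiting growth of 50% of cells relative to an untreated control culture; mean ± SD of at least three independent experiments.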

In assay [2] the target is DNA topoisomerase 2-alpha (Homo sapiens) (UniProt P11388). In words: Inhibition of recombinant human topoisomerase 2 alpha-mediated relaxation of supercoiled pBR322 DNA at 100 uM incubated for 30 mins by ethidium bromide staining based agarose gel electrophoresis method. The procedure, abridged:
(§2)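 Supercoiled pBR322 plasmid incubated with human recombinant topoisomerase II without or with compound at 100 μM, or at 25 and 50 μM; m-AMSA 20 μM as reference; relaxation inhibition judged from electrophoretic pattern of supercoiled DNA versus relaxed topoisomers.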

Assay [3] relates to A2780. In words: Growth inhibition of human A2780 cells incubated for 72 hrs by trypan blue assay. The format is functional. The settings on record: A2780, 72 h. The procedure, abridged: as §1
The test system of assay [4] is HeLa. As to the kind of experiment: Growth inhibition of human HeLa cells incubated for 72 hrs by trypan blue assay. The format is functional. The procedure, abridged: as §1
Assay [5] has as its target DNA topoisomerase 2-alpha (Homo sapiens) (UniProt P11388). In words: Inhibition of recombinant human topoisomerase 2 alpha-mediated relaxation of supercoiled pBR322 DNA at 50 uM incubated for 30 mins by ethidium bromide staining based agarose gel electrophoresis method relative to control. The procedure, abridged: as §2
Assay [6] relates to A2780. As to the kind of experiment: Induction of apoptosis in human A2780 cells assessed as depolarization of mitochondrial membrane potential at 50 uM incubated for 28 hrs by JC-1 staining based flow cytometry (reference value: 3.8 %). The format is functional. A digest of the protocol: (§3)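 A2780 cells exposed 28 h to increasing concentrations versus untreated control, stained with JC-1 and analysed by flow cytometry; mitochondrial potential read as red aggregate versus green monomer fluorescence; percentages of cells with polarized and depolarized mitochondria reported.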

The subject of assay [7] is A2780. In words: Induction of apoptosis in human A2780 cells assessed as polarization of mitochondrial membrane potential at 50 uM incubated for 28 hrs by JC-1 staining based flow cytometry (reference value: 96.1 %). Format: functional. A digest of the protocol:
as §3

In assay [8] the target is DNA topoisomerase 2-alpha (Homo sapiens) (UniProt P11388). As to the kind of experiment: Inhibition of recombinant human topoisomerase 2 alpha-mediated relaxation of supercoiled pBR322 DNA at 50 uM incubated for 30 mins by ethidium bromide staining based agarose gel electrophoresis method. The procedure, abridged:
as §2

The test system of assay [9] is A2780. As to the kind of experiment: Induction of apoptosis in human A2780 cells assessed as decrease of mitochondrial membrane potential incubated for 28 hrs by JC-1 staining based flow cytometry.
Assay [10] has as its system A2780. As to the kind of experiment: Induction of apoptosis in human A2780 cells assessed as depolarization of mitochondrial membrane potential at 10 uM incubated for 28 hrs by JC-1 staining based flow cytometry (reference value: 3.8 %). Format: functional. The procedure, abridged:
as §3

For assay [11], the target named is DNA topoisomerase 2-alpha (Homo sapiens) (UniProt P11388). As to the kind of experiment: Inhibition of recombinant human topoisomerase 2 alpha-mediated relaxation of supercoiled pBR322 DNA at 25 uM incubated for 30 mins by ethidium bromide staining based agarose gel electrophoresis method. The procedure, abridged: as §2
The subject of assay [12] is A2780. As to the kind of experiment: Induction of apoptosis in human A2780 cells assessed as polarization of mitochondrial membrane potential at 10 uM incubated for 28 hrs by JC-1 staining based flow cytometry (reference value: 96.1 %). Format: functional. A digest of the protocol: as §3
Assay [13] concerns A2780. In words: Induction of apoptosis in human A2780 cells assessed as increase in sub-G0 accumulation at 50 uM incubated for 28 hrs by propidium iodide staining based flow cytometry relative to control. Format: functional. The procedure, abridged:
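A2780 cells treated 28 h at 10 and 50 μM alongside untreated control, stained with propidium iodide, DNA content per cell measured by flow cytometry; apoptotic fraction taken as sub-G0 (hypodiploid) peak.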

For assay [14], the target named is DNA topoisomerase 2-alpha (Homo sapiens) (UniProt P11388). As to the kind of experiment: Inhibition of recombinant human topoisomerase 2 alpha-mediated relaxation of supercoiled pBR322 DNA at 100 uM incubated for 30 mins by ethidium bromide staining based agarose gel electrophoresis method relative to control. The procedure, abridged: as §2

Activity calls are given as the source filed them. The rule behind the calls is not given here.

DNA topoisomerase 2-alpha (Homo sapiens), sequence (P11388 whole entry): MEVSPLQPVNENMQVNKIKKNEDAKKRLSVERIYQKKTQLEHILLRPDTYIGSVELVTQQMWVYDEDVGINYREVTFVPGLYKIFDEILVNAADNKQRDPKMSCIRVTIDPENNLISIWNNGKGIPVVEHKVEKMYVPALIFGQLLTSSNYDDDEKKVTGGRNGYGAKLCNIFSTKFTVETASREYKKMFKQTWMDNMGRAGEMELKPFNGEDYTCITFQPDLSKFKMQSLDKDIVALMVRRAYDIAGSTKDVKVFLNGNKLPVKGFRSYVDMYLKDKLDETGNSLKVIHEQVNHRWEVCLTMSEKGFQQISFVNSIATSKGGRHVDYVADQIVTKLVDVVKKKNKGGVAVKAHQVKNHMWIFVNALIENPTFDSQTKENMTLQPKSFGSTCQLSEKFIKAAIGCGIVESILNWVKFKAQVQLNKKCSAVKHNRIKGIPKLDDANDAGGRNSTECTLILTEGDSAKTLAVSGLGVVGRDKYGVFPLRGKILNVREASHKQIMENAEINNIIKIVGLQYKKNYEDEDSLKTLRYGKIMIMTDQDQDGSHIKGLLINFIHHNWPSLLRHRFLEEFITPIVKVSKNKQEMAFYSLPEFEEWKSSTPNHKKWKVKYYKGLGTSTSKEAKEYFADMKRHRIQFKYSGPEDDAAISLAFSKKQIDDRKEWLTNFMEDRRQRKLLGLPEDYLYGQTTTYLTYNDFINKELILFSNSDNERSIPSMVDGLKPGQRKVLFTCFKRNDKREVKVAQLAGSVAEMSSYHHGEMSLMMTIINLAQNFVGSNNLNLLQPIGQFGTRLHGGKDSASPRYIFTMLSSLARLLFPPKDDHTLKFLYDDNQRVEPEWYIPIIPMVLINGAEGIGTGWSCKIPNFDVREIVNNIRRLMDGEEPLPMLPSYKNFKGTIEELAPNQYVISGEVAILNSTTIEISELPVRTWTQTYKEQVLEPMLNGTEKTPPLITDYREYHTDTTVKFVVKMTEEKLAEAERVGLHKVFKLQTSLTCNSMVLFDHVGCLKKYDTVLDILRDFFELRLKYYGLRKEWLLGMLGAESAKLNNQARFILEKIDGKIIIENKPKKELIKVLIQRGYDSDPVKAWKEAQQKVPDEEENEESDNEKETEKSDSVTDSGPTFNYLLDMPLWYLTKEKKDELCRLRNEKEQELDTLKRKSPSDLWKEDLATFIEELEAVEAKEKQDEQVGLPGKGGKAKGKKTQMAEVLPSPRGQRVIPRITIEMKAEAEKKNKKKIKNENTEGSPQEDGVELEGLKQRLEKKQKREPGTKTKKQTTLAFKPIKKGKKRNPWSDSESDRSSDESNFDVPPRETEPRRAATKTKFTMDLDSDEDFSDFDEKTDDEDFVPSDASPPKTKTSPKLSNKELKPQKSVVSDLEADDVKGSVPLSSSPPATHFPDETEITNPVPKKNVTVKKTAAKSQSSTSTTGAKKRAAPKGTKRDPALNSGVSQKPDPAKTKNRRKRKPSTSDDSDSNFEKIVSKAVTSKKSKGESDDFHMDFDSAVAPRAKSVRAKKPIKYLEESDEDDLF

On to `CCOC(=O)Cn1c(-c2ccc(O)cc2)c(C)c2ccccc21`, for which the concentration for 50% growth inhibition (GI50) in assay [1] was above 20 µM; in assay [3] it was 13 µM; in assay [4], above 20 µM. For the same molecule, the inhibition entry in assay [2] was “inactive”.

On to `COc1ccc2c(c1)c(C)c(-c1ccc(OC)c(OC)c1)n2CCCCOc1ccccc1`, for which the 50% growth inhibitory concentration (GI50) in assay [1] is 13 µM; in assay [3] it was 17 µM; in assay [4], above 20 µM. Moreover, the inhibition entry in assay [2] is “inactive”.

Regarding `Cc1c(-c2ccc(OC(=O)c3c[nH]cn3)cc2)[nH]c2ccccc12`, the GI50 in [1], in assay [3] and in assay [4] was above 20 µM each time.

For `COc1cc(NS(C)(=O)=O)ccc1Nc1c2ccccc2nc2ccccc12` [AMSACRINE], the values for the GI50 in assay [1], in assay [3] and in assay [4] were 0.019 µM, 0.027 µM and 0.031 µM, respectively.

As for `CCCn1c(-c2ccc(O)cc2)c(C)c2cc(O)ccc21`, the values for the GI50 in assay [1], in assay [3] and in [4] were 2.9 µM, 2.3 µM and 7.9 µM, respectively. Further, the inhibition entry in assay [2] is “Active”.

In the case of `Cc1ncsc1C(=O)Oc1ccc(-c2[nH]c3ccccc3c2C)cc1`, the results for the GI50 in [1], in [3] and in assay [4] were above 20 µM, 13 µM and above 20 µM, respectively.

Take `Cc1c(-c2ccc(O)cc2)n(CCCOc2ccccc2)c2ccc(O)cc12`: the inhibition in assay [5] amounted to 100%. The GI50 in [1] was determined as 2.4 µM; in [3] it was 2.2 µM; in assay [4], 4.4 µM. Moreover, the Activity is 42.2% in assay [6]; 57.7% in [7]; “Dose-dependent effect” in assay [9]; 12.6% in assay [10]; 87% in assay [12]; 30% in assay [13]. The inhibition result in assay [2], in [8] and in assay [11] was “Active” each time.

For the molecule `Cc1c(-c2ccc(O)c(O)c2)n(CCCOc2ccccc2)c2ccc(O)cc12`, the GI50 in [1] is 7.1 µM; in assay [3], 7.4 µM; in assay [4], 18 µM. Moreover, the inhibition entry in assay [2] is “Active”.

As for `Cc1c(-c2ccc(O)cc2)[nH]c2ccccc12`, the GI50 in [1], in assay [3] and in assay [4] was above 20 µM throughout.

For `Cc1c(-c2ccc(O)c(O)c2)n(CCCCOc2ccccc2)c2ccc(O)cc12`, the GI50 in [1] was 3.4 µM; in [3], 4.3 µM; in [4], 10 µM. Further, in assay [2], the inhibition result is “Active”.

`O=c1c(O)c(-c2ccc(O)c(O)c2)oc2cc(O)cc(O)c12` [QUERCETIN]: the GI50 in [1] is above 20 µM; in assay [3] it was 19.7 µM; in assay [4], 17.7 µM.

`CCCn1c(-c2ccc(O)cc2)c(C)c2ccccc21`: the GI50 in assay [1] was 7.1 µM; in [3], 9 µM; in [4] it was above 20 µM. Further, the inhibition entry in assay [2] is “inactive”.

As to `Cc1c(-c2ccc(O)c(O)c2)n(C)c2ccc(O)cc12`, the GI50 in assay [1] is above 20 µM; in [3], 14 µM; in [4], above 20 µM. The inhibition result in assay [2] is “inactive”.

For the molecule `Cc1c(-c2ccc(O)cc2)n(CCCCOc2ccccc2)c2ccc(O)cc12`, the results for the GI50 in assay [1], in assay [3] and in [4] were 2.9 µM, 2 µM and 4 µM, respectively. Moreover, the inhibition result in assay [2] is “Active”.

Take `Cc1c(-c2ccc(O)cc2)n(CC(=O)O)c2ccccc12`: the GI50 in [1], in assay [3] and in [4] was above 20 µM in each case. Moreover, the inhibition entry in assay [2] is “inactive”.

As for `Cc1c(-c2ccc(O)c(O)c2)[nH]c2ccc(O)cc12`, the GI50 is above 20 µM in assay [1], 2.2 µM in [3] and above 20 µM in [4]. Also, in assay [14], the inhibition was 100%. For the same molecule, the inhibition result in assay [8] and in assay [11] was “Active” in each case.

Take `Cc1c(-c2ccc(O)cc2)[nH]c2ccc(O)cc12`: the 50% growth inhibitory concentration (GI50) was above 20 µM in assay [1], 11 µM in [3] and 16 µM in assay [4]. For the same molecule, the inhibition entry in assay [2] was “Active”. Moreover, the inhibition result in [8] and in assay [11] was “inactive” in each case.

With `Cc1c(-c2ccc(O)cc2)n(CCOc2ccccc2)c2ccc(O)cc12`, the GI50 in [1] is 7.6 µM; in [3], 4.7 µM; in assay [4] it was 15 µM. Moreover, the inhibition entry in assay [2] is “Active”.

As for `CCCn1c(-c2ccc(O)c(O)c2)c(C)c2cc(O)ccc21`, the GI50 in [1] was above 20 µM; in [3], 8.4 µM; in [4], above 20 µM. For the same molecule, in [2], the inhibition entry was “Active”.

Turning to `Cc1c(-c2ccc(O)cc2)n(CCCCOc2ccccc2)c2ccccc12`, the GI50 is 3.3 µM in assay [1], 3.1 µM in assay [3] and 11 µM in assay [4]. Also, the inhibition result in assay [2] is “Active”.
